Experimental data from ChEMBL document CHEMBL4715748, “Synthesis and biological investigation of new equatorial (β) stereoisomers of 3-aminotropane arylamides with atypical antipsychotic profile” (Bioorg Med Chem, 2016).

Key:
D(2) dopamine receptor = D(2) dopamine receptor (Rattus norvegicus, UniProt P61169); test: Displacement of [3H] Spiperone from rat striatum dopamine D2 receptor measured after 30 mins by liquid scintillation counter method
How it was run: (§1)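 Competition binding in rat brain tissue membranes against D2, 5-HT1A and 5-HT2A sites; Ki reported as mean ± S.E.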

[1] = molecular target: T1, 5-hydroxytryptamine receptor 1A (Rattus norvegicus, UniProt P19327); test: Displacement of [3H]-8-OH-DPAT from rat cerebral cortex 5HT1A receptor measured after 15 mins by liquid scintillation counter method
T1 sequence (P19327 whole entry): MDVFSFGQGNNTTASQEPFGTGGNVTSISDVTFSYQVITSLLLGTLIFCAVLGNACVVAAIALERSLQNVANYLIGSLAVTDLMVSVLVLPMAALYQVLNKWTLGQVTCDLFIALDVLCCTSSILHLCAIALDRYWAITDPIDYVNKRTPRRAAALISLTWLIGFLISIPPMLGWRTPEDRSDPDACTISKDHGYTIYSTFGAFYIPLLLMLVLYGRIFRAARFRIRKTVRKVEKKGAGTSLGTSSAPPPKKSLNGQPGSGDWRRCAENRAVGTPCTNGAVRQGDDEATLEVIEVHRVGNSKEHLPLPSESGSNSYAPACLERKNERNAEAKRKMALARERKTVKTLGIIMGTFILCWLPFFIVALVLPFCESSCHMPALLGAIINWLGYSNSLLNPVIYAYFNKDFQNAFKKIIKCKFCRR

[2] = molecular target: 5-hydroxytryptamine receptor 2A (Rattus norvegicus, UniProt P14842); test: Displacement of [3H]-ketanserin from rat cerebral cortex 5HT2A receptor measured after 20 mins by liquid scintillation counter method; how it was run: as §1
Chain of 5-hydroxytryptamine receptor 2A (P14842 whole entry): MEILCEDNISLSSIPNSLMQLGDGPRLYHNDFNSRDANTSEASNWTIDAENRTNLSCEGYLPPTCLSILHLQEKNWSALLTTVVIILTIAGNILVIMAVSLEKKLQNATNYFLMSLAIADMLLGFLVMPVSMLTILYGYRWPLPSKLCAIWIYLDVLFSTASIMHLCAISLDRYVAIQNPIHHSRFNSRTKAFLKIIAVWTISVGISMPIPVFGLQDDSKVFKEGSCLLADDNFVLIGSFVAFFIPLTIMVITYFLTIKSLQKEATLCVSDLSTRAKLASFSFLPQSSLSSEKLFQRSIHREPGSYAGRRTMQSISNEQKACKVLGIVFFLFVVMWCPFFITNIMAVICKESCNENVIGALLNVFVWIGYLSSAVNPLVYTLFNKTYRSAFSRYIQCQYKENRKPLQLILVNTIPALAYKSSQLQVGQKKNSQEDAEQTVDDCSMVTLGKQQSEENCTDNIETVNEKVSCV

[3] = molecular target: Dopamine D2 receptor and Serotonin 2a receptor (D2 and 5HT2a) (Rattus norvegicus) (UniProt P61169+P14842); test: Ratio of pKi for displacement of [3H]-ketanserin from rat cerebral cortex 5HT2A receptor measured after 20 mins by liquid scintillation counter method to pKi for displacement of [3H] Spiperone from rat striatum dopamine D2 receptor measured after 30 mins by liquid scintillation counter method
Chain of Dopamine D2 receptor and Serotonin 2a receptor (D2 and 5HT2a) (Rattus norvegicus) (P14842 whole entry, looked up): as the sequence (P14842 whole entry) above
Chain of Dopamine D2 receptor and Serotonin 2a receptor (D2 and 5HT2a) (Rattus norvegicus) (P61169 whole entry, looked up): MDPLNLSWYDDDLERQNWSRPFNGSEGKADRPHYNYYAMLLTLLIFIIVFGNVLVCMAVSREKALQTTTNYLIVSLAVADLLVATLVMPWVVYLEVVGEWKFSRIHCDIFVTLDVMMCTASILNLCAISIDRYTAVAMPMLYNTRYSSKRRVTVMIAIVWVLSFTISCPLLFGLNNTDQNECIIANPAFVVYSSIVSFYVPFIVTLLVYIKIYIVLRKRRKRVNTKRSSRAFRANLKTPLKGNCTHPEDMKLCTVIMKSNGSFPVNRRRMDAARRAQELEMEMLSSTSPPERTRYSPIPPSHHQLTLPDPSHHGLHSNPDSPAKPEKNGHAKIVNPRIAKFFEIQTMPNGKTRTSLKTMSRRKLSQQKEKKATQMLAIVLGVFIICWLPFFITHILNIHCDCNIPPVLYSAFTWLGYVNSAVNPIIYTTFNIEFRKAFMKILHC
How it was run: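 Ratio of pKi values, 5-HT2A over D2, computed from competition radioligand binding in rat brain tissue.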

[4] = Effect on body temperature in Swiss Albino mouse assessed as rectal body temperature at 10 mg/kg, ip measured after 30 mins by thermometer (reference value: 0.16 to 0.33 degreeC); assay type: organism-based; settings: in vivo, 0.5 h
[5] = Effect on body temperature in Swiss Albino mouse assessed as rectal body temperature at 20 mg/kg, ip measured after 30 mins by thermometer (reference value: 0.16 to 0.33 degreeC); assay type: ADME, organism-based; settings: in vivo, 0.5 h
[6] = Effect on body temperature in Swiss Albino mouse assessed as rectal body temperature at 10 mg/kg, ip measured after 60 mins by thermometer (reference value: 0.33 to 0.61 degreeC); assay type: ADME, organism-based; settings: in vivo, 1 h
[7] = Effect on body temperature in Swiss Albino mouse assessed as rectal body temperature at 20 mg/kg, ip measured after 60 mins by thermometer (reference value: 0.33 to 0.61 degreeC); assay type: ADME, organism-based; settings: in vivo, 1 h
[8] = Effect on body temperature in Swiss Albino mouse assessed as rectal body temperature at 10 mg/kg, ip measured after 90 mins by thermometer (reference value: 0.18 to 0.63 degreeC); assay type: ADME, organism-based; settings: in vivo, 1.5 h
[9] = Effect on body temperature in Swiss Albino mouse assessed as rectal body temperature at 20 mg/kg, ip measured after 90 mins by thermometer (reference value: 0.18 to 0.63 degreeC); assay type: ADME, organism-based; settings: in vivo, 1.5 h
[10] = Effect on body temperature in Swiss Albino mouse assessed as rectal body temperature at 10 mg/kg, ip measured after 120 mins by thermometer (reference value: 0.15 to 1.11 degreeC); assay type: organism-based; settings: in vivo, 2 h
[11] = Effect on body temperature in Swiss Albino mouse assessed as rectal body temperature at 20 mg/kg, ip measured after 120 mins by thermometer (reference value: 0.15 to 1.11 degreeC); assay type: ADME, organism-based; settings: in vivo, 2 h
Mus musculus [12] = test: Effect on 8-OH-DPAT-induced hypothermia in Swiss albino mouse assessed as change in rectal body temperature at 10 mg/kg, ip pretreated with compound for 45 mins followed by 8-OH-DPAT challenge and measured after 15 min by thermometer (reference value: -1.82 to -1.66 degreeC); assay type: functional, organism-based; settings: time 60.0 min
Mus musculus [13] = test: Effect on 8-OH-DPAT-induced hypothermia in Swiss albino mouse assessed as change in rectal body temperature at 20 mg/kg, ip pretreated with compound for 45 mins followed by 8-OH-DPAT challenge and measured after 15 min by thermometer (reference value: -1.82 to -1.66 degreeC); assay type: functional, organism-based; settings: time 60.0 min
Mus musculus [14] = test: Effect on 8-OH-DPAT-induced hypothermia in Swiss albino mouse assessed as change in rectal body temperature at 10 mg/kg, ip pretreated with compound for 45 mins followed by 8-OH-DPAT challenge and measured after 30 min by thermometer (reference value: -1.36 to -1.12 degreeC); assay type: functional, organism-based; settings: time 75.0 min
Mus musculus [15] = test: Effect on 8-OH-DPAT-induced hypothermia in Swiss albino mouse assessed as change in rectal body temperature at 20 mg/kg, ip pretreated with compound for 45 mins followed by 8-OH-DPAT challenge and measured after 30 min by thermometer (reference value: -1.36 to -1.12 degreeC); assay type: functional, organism-based; settings: time 75.0 min
Mus musculus [16] = test: Effect on 8-OH-DPAT-induced hypothermia in Swiss albino mouse assessed as change in rectal body temperature at 10 mg/kg, ip pretreated with compound for 45 mins followed by 8-OH-DPAT challenge and measured after 45 min by thermometer (reference value: -1.04 to -0.78 degreeC); assay type: functional, organism-based; settings: time 90.0 min
Mus musculus [17] = test: Effect on 8-OH-DPAT-induced hypothermia in Swiss albino mouse assessed as change in rectal body temperature at 20 mg/kg, ip pretreated with compound for 45 mins followed by 8-OH-DPAT challenge and measured after 45 min by thermometer (reference value: -1.04 to -0.78 degreeC); assay type: functional, organism-based; settings: time 90.0 min
Mus musculus [18] = test: Effect on 8-OH-DPAT-induced hypothermia in Swiss albino mouse assessed as change in rectal body temperature at 10 mg/kg, ip pretreated with compound for 45 mins followed by 8-OH-DPAT challenge and measured after 60 min by thermometer (reference value: -0.66 to -0.5 degreeC); assay type: functional, organism-based; settings: time 105.0 min
Mus musculus [19] = test: Effect on 8-OH-DPAT-induced hypothermia in Swiss albino mouse assessed as change in rectal body temperature at 20 mg/kg, ip pretreated with compound for 45 mins followed by 8-OH-DPAT challenge and measured after 60 min by thermometer (reference value: -0.66 to -0.5 degreeC); assay type: functional, organism-based; settings: time 105.0 min
[20] = Effect on 8-OH-DPAT-induced lower lip retraction in Wistar rat at 10 mg/kg, ip pretreated with compound for 45 mins followed by 8-OH-DPAT challenge and measured after 15 mins (reference value: 2.7 to 2.8); assay type: functional; settings: time 60 min, 1 h
[21] = Effect on 8-OH-DPAT-induced lower lip retraction in Wistar rat at 20 mg/kg, ip pretreated with compound for 45 mins followed by 8-OH-DPAT challenge and measured after 15 mins (reference value: 2.7 to 2.8); assay type: functional; settings: time 60 min, 1 h
Mus musculus [22] = test: Antipsychotic activity Swiss Albino mouse assessed as inhibition of DOI-induced head twitching by measuring number of episodes at 2.5 mg/kg, ip administered 30 mins prior to DOI stimulation (reference value: 19.63 to 19.88); assay type: functional; settings: 0.5 h
How it was run: (§2)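 Male Albino Swiss mice (24–28 g) were habituated to sawdust-lined cages 20 min before the first treatment. Compounds were suspended in 1% aqueous Tween 80 and given i.p. 30 min before (±)-DOI, 2.5 mg/kg i.p. in aqueous solution. Head twitches were counted blind over 20 min, n=8 per group, mean ± SEM, one-way ANOVA with Dunnett's test.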

Mus musculus [23] = test: Antipsychotic activity Swiss Albino mouse assessed as inhibition of DOI-induced head twitching by measuring number of episodes at 5 mg/kg, ip administered 30 mins prior to DOI stimulation (reference value: 19.63 to 19.88); assay type: functional; settings: 0.5 h; how it was run: as §2
Mus musculus [24] = test: Antipsychotic activity Swiss Albino mouse assessed as inhibition of DOI-induced head twitching by measuring number of episodes at 10 mg/kg, ip administered 30 mins prior to DOI stimulation (reference value: 19.63 to 19.88); assay type: functional; settings: 0.5 h; how it was run: as §2
[25] = Half life in pooled human liver microsomes assessed as parent compound remaining at 2.5 uM measured up to 45 mins in presence of NADPH by LC-MS analysis; assay type: ADME, Microsome
How it was run: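 Compound at 2.5 μM (added from 100 μM stock in 50/50 acetonitrile/water) with 1 mg/mL pooled human liver microsomes and 250 μM NADPH in 0.1 M potassium phosphate pH 7.4 at 37 °C after 5-min preincubation. Sampled at 5, 10, 15, 30, 45 min into ice-cold acetonitrile with atropine internal standard; parent quantified by LC-MS (ESI+, [M+H]+); no-NADPH controls; half-time derived.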

Chain of D(2) dopamine receptor (P61169 whole entry): as the sequence (P61169 whole entry, looked up) above

Compound: O=C(NC1CC2CCC(C1)N2Cc1cccc(C(F)(F)F)c1)c1ccc2ccccc2c1 (stereo unspecified)
- Ki (D(2) dopamine receptor): 217 nM
- Ki [1]: 130 nM
- Ki [2]: 209 nM

Compound: COc1ccccc1CN1C2CCC1CC(NC(=O)c1ccc3ccccc3c1)C2 (stereo unspecified)
- Ki (D(2) dopamine receptor): 76.9 nM
- Ki [1]: 82.5 nM
- Ki [2]: 920 nM
- Ratio pKi [3]: 0.85
- deltaT [4]: 0.23 °C
- deltaT [5]: -0.34 °C
- deltaT [6]: 0.44 °C
- deltaT [7]: 0.01 °C
- deltaT [8]: 0.63 °C
- deltaT [9]: 0.16 °C
- deltaT [10]: 0.26 °C
- deltaT [11]: -0.26 °C
- deltaT (Mus musculus [12]): -1.37 °C
- deltaT (Mus musculus [13]): -1.47 °C
- deltaT (Mus musculus [14]): -1.77 °C
- deltaT (Mus musculus [15]): -1.37 °C
- deltaT (Mus musculus [16]): -1.45 °C
- deltaT (Mus musculus [17]): -0.92 °C
- deltaT (Mus musculus [18]): -1.08 °C
- deltaT (Mus musculus [19]): -0.65 °C
- Activity [20]: 2.5
- Activity [21]: 2
- Activity (Mus musculus [22]): 16.25
- Activity (Mus musculus [23]): 12.25
- Activity (Mus musculus [24]): 8.25
- half-life at 2.5 µM [25]: 41.3 min

Compound: COc1cc(C(=O)NC2CC3CCC(C2)N3Cc2ccccc2)nc2ccccc12 (stereo unspecified)
- Ki (D(2) dopamine receptor): > 10000 nM
- Ki [1]: 30.5 nM
- Ki [2]: 495 nM

Compound: O=C(NC1CC2CCC(C1)N2Cc1ccccn1)c1ccc2ccccc2c1 (stereo unspecified)
- Ki (D(2) dopamine receptor): 2200 nM
- Ki [1]: 315 nM
- Ki [2]: 589 nM

Compound: O=C(NC1CC2CCC(C1)N2Cc1ccccc1C(F)(F)F)c1ccc2ccccc2c1 (stereo unspecified)
- Ki (D(2) dopamine receptor): 537 nM
- Ki [1]: 476 nM
- Ki [2]: 102 nM

Compound: O=C(NC1CC2CCC(C1)N2Cc1ccc(C(F)(F)F)cc1)c1ccc2ccccc2c1 (stereo unspecified)
- Ki (D(2) dopamine receptor): 629 nM
- Ki [1]: 2000 nM
- Ki [2]: > 10000 nM

Compound: Cc1ccccc1CN1C2CCC1CC(NC(=O)c1ccc3ccccc3c1)C2 (stereo unspecified)
- Ki (D(2) dopamine receptor): 118 nM
- Ki [1]: 193 nM
- Ki [2]: 1290 nM

Compound: O=C(NC1CC2CCC(C1)N2Cc1cccnc1)c1ccc2ccccc2c1 (stereo unspecified)
- Ki (D(2) dopamine receptor): 2400 nM
- Ki [1]: 485 nM
- Ki [2]: 484 nM

Compound: COc1ccc(CN2C3CCC2CC(NC(=O)c2ccc4ccccc4c2)C3)cc1 (stereo unspecified)
- Ki (D(2) dopamine receptor): 0.6 nM
- Ki [1]: 2600 nM
- Ki [2]: 920 nM

Compound: O=C(NC1CC2CCC(C1)N2Cc1ccccc1)c1ccc2ccccc2n1 (stereo unspecified)
- Ki (D(2) dopamine receptor): 589 nM
- Ki [1]: 62.7 nM
- Ki [2]: 502 nM

Compound: O=C(NC1CC2CCC(C1)N2Cc1ccccc1F)c1ccc2ccccc2c1 (stereo unspecified)
- Ki (D(2) dopamine receptor): 715 nM
- Ki [1]: 365 nM
- Ki [2]: 106 nM

Compound: O=C(NC1CC2CCC(C1)N2Cc1ccncc1)c1ccc2ccccc2c1 (stereo unspecified)
- Ki (D(2) dopamine receptor): 2700 nM
- Ki [1]: 2300 nM
- Ki [2]: 1120 nM

Compound: Cc1ccc(CN2C3CCC2CC(NC(=O)c2ccc4ccccc4c2)C3)cc1 (stereo unspecified)
- Ki (D(2) dopamine receptor): 0.4 nM
- Ki [1]: 728 nM
- Ki [2]: 854 nM

Compound: O=C(NC1CC2CCC(C1)N2Cc1ccc(Br)cc1)c1ccc2ccccc2c1 (stereo unspecified)
- Ki (D(2) dopamine receptor): 4.5 nM
- Ki [1]: 230 nM
- Ki [2]: 326 nM

Compound: O=C(NC1CC2CCC(C1)N2Cc1ccccc1Br)c1ccc2ccccc2c1 (stereo unspecified)
- Ki (D(2) dopamine receptor): 22.8 nM
- Ki [1]: 196 nM
- Ki [2]: 136 nM

Compound: O=C(NC1CC2CCC(C1)N2Cc1ccc(Cl)cc1)c1ccc2ccccc2c1 (stereo unspecified)
- Ki (D(2) dopamine receptor): 0.4 nM
- Ki [1]: 2500 nM
- Ki [2]: 397 nM
